The record followed here is ChEMBL document CHEMBL1806437, “Design, synthesis and antileishmanial in vitro activity of new series of chalcones-like compounds: a molecular hybridization approach” (Bioorg Med Chem, 2011).

The subject of one experiment is Leishmania amazonensis. Nature of the experiment: Antileishmanial activity against Leishmania amazonensis MHOM/IFLA/BR/67/PH8 promastigotes after 72 hrs by cell counting using Neubauer chamber. The experiment is classed as functional, organism-based. Particulars: MHOM/IFLA/BR/67/PH8, 72 h. The method, boiled down: (§1)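 Log-phase promastigotes seeded at 1 × 10⁶ parasites/mL in Schneider's Drosophila medium with 20% FBS, streptomycin and penicillin (100 U/mL), 26 °C, with or without a range of compound concentrations; Glucantime and amphotericin B as reference controls. At 72 h cells fixed in citric acid/NaCl/formalin isotonic solution and counted microscopically; IC50/72 h by probit regression.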

A further experiment relates to Leishmania chagasi. The experiment is described as follows: Antileishmanial activity against Leishmania chagasi MCAN/BR/99/JP15 promastigotes after 72 hrs by cell counting using Neubauer chamber. Particulars: MCAN/BR/99/JP15, 72 h. It counts as functional, organism-based. In short, it runs like this:
as §1

As for `C=C(C(=O)Oc1ccccc1C(=O)OC)C(O)c1ccccc1[N+](=O)[O-]` (configuration not stated), the IC50 stood at 7.65 µM with Leishmania amazonensis and 10.1 µM with Leishmania chagasi.
Turning to `C=C(C(=O)Oc1ccccc1C(=O)OC)C(O)c1cccc([N+](=O)[O-])c1` (configuration not stated), the IC50 worked out at 22.9 µM in the experiment on Leishmania amazonensis and 40.6 µM in the experiment on Leishmania chagasi.
For `C=C(C(=O)Oc1ccccc1C(=O)OC)C(O)c1ccc([N+](=O)[O-])cc1` (configuration not stated), the IC50 worked out at 11.3 µM in the experiment with Leishmania amazonensis and 57.3 µM in the experiment on Leishmania chagasi.
Turning to `C=C(C(=O)Oc1ccccc1C(=O)OC)C(O)c1ccncc1` (configuration not stated), the IC50 came out at 23.8 µM in the experiment with Leishmania amazonensis and 33.4 µM with Leishmania chagasi.
For `C=C(C(=O)Oc1ccccc1C(=O)OC)C(O)c1cccnc1` (configuration not stated) the same measures were 31.2 µM and 38.7 µM.
Consider `C=C(C(=O)Oc1ccccc1C(=O)OC)C(O)c1ccc(Br)cc1` (configuration not stated), for which the IC50 in the experiment with Leishmania amazonensis was 22 µM; in the experiment on Leishmania chagasi it was 43 µM.
For `C=C(C(=O)Oc1ccccc1C(=O)OC)C(O)c1ccc2ccccc2c1` (configuration not stated) the same measures were 9 µM and 41.4 µM.
On to `C=C(CCC(=O)Oc1ccccc1C(=O)OC)C(=O)Oc1ccccc1C(=O)OC`, for which the IC50 with Leishmania amazonensis turned out to be 22.4 µM; in the experiment on Leishmania chagasi, 49.1 µM.
With `C[C@@H]1[C@H](O)[C@@H](C)/C=C/C=C/C=C/C=C/C=C/C=C/C=C/[C@H](O[C@@H]2O[C@H](C)[C@@H](O)[C@H](N)[C@@H]2O)C[C@@H]2O[C@](O)(C[C@@H](O)C[C@@H](O)[C@H](O)CC[C@@H](O)C[C@@H](O)CC(=O)O[C@H]1C)C[C@H](O)[C@H]2C(=O)O` [AMPHOTERICIN B], the IC50 with Leishmania amazonensis amounted to 0.12 µM; with Leishmania chagasi, 0.69 µM.
In the case of `C=CC(=O)Oc1ccccc1C(=O)OC` [METHYL SALICYLATE ACRYLIC ESTER], the IC50 with Leishmania amazonensis amounted to 108 µM; in the experiment with Leishmania chagasi it was 119 µM.
Regarding `COC(=O)c1ccccc1O` [METHYL SALICYLATE], the IC50 with Leishmania amazonensis came out at 228 µM; in the experiment on Leishmania chagasi it was 261 µM.

By IC50 is commonly meant the concentration at which inhibition is half-maximal. A lower IC50 goes with inhibition by little substance.
